Data: ChEMBL document CHEMBL1125320, “Imidazole-5-acrylic acids: potent nonpeptide angiotensin II receptor antagonists designed using a novel peptide pharmacophore model” (J Med Chem, 1992)

What was measured:
[1] = molecular target: T1, Angiotensin II receptor (Rattus norvegicus, UniProt P29089+P25095+P35351); assay: Inhibition of [125I]angiotensin II specific binding to rat mesenteric arteries; type: protein assay
T1 sequence (P29089 whole entry): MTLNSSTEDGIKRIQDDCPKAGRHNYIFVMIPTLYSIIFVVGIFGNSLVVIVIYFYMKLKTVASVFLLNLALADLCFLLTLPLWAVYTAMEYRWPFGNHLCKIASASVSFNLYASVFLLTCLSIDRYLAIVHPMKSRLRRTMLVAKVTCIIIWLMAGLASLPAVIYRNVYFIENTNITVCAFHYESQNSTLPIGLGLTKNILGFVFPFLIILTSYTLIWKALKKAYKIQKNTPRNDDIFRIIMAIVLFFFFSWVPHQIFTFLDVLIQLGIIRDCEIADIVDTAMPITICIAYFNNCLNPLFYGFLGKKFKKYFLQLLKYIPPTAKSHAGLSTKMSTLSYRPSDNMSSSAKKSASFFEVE
T1 sequence (P25095 whole entry): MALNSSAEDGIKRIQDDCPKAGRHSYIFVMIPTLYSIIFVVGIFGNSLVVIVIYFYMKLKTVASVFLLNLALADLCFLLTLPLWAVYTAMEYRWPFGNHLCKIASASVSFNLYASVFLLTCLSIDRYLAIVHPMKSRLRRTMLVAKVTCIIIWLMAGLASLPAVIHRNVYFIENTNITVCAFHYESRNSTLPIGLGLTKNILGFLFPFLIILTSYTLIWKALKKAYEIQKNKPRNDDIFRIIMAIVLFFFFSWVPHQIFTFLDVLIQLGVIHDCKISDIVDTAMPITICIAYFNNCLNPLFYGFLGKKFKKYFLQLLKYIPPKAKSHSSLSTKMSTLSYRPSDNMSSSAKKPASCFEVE
T1 sequence (P35351 whole entry): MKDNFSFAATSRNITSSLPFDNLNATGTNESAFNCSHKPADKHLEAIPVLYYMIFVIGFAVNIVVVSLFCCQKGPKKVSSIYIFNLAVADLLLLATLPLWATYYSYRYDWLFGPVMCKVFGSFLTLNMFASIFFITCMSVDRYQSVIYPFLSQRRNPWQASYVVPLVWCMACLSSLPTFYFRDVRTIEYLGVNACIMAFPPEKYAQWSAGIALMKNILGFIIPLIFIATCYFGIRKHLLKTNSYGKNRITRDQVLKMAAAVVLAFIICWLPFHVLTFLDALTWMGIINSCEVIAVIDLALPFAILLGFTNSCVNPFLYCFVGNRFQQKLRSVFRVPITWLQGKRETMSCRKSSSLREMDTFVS

[2] = molecular target: T2, Type-1 angiotensin II receptor (Oryctolagus cuniculus) (UniProt P34976); assay: (§1) Compound was evaluated for the inhibition of AII-induced vasoconstriction of the rabbit aorta; type: functional, tissue-based
T2 sequence (whole entry): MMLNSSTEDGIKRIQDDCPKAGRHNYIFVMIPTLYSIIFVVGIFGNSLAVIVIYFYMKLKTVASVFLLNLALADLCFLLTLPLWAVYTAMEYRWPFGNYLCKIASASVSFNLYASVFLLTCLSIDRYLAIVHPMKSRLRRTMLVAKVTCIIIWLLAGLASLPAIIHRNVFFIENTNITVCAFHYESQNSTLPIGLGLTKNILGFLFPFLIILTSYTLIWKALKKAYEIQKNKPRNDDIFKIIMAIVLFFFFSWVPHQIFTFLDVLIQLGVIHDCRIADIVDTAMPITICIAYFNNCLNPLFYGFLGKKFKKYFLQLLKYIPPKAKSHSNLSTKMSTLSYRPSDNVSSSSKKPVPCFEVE
Summary of the method: (§2)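 Isolated rabbit aorta ring segments mounted on metal supports attached to force displacement transducers. Cumulative angiotensin II concentration-response curves were run without antagonist or after a 30-min antagonist incubation.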

[3] = molecular target: Angiotensin II receptor (Oryctolagus cuniculus); assay: Compound was evaluated for the inhibition of Angiotensin II receptor, induced vasoconstriction of the rabbit aorta
[4] = molecular target: Angiotensin II receptor (Oryctolagus cuniculus); assay: Inhibition of angiotensin II induced vasoconstriction of rabbit aorta
[5] = molecular target: T3, Type-1 angiotensin II receptor B (Rattus norvegicus, UniProt P29089); assay: Inhibition of [125I]angiotensin II receptor specific binding to rat mesenteric arteries
T3 sequence (P29089 whole entry): T1 sequence (P29089 whole entry)

[6] = test system: Rattus norvegicus; assay: Compound was evaluated in vivo, for the dose that produced 50% inhibition of the pressor response to AII in conscious normotensive rats after iv administration; type: functional; details: read-out: ID50 (the source's name)
Summary of the method: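 Conscious normotensive rats with indwelling femoral arterial and venous catheters were tested 2-3 days after surgery while in a restrainer, with continuous arterial pressure recording. The MAP rise to iv angiotensin II 250 ng/kg was measured at time points before and after iv compound at 0.3-300 mg/kg.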

[7] = molecular target: T2, Type-1 angiotensin II receptor (Oryctolagus cuniculus); assay: (§3) Compound was evaluated for the inhibition of Angiotensin II receptor induced vasoconstriction of the rabbit aorta; type: functional, tissue-based; summary of the method: as §2
[8] = molecular target: T2, Type-1 angiotensin II receptor (Oryctolagus cuniculus); assay: as §1; type: tissue-based; summary of the method: as §2
[9] = molecular target: T3, Type-1 angiotensin II receptor B; assay: Compound was evaluated for the inhibition of [125I]AII specific binding to rat mesenteric arteries
Summary of the method: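 Particulate fraction from rat mesenteric arteries incubated in Tris buffer with 80 pM [125I]angiotensin II, with or without antagonist, for 1 h at 25 °C. The incubation was stopped by rapid filtration, and filter-bound radioligand was counted on a γ counter. Inhibition of specific binding; n = 3-5.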

[10] = molecular target: T2, Type-1 angiotensin II receptor (Oryctolagus cuniculus); assay: as §3; type: tissue-based; summary of the method: as §2
[11] = molecular target: T2, Type-1 angiotensin II receptor (Oryctolagus cuniculus); assay: as §1; summary of the method: as §2
[12] = test system: Rattus norvegicus; assay: Compound was evaluated in vivo, for the dose that produced 50% inhibition of the pressor response to AII in conscious normotensive rats after intraduodenal administration; type: functional; details: read-out: ID50 (the source's name)

| SMILES | IC50 [1] | Kb [4] | other results |
| --- | --- | --- | --- |
| CCCCc1ncc(/C=C(/C(=O)O)C(CCCC)c2cccs2)n1Cc1ccccc1Cl (stereo not drawn) | 18.7 µM | – | Kb [2]: 3.1 µM |
| CCCCc1ncc(/C=C(\Cc2ccc(OC)c(OC)c2)C(=O)O)n1Cc1ccccc1Cl | 6.8 µM | – | Kb [3]: 0.62 µM |
| CCCCc1ncc(/C=C(\Cc2ccc3ccccc3c2)C(=O)O)n1Cc1ccccc1Cl | 21.9 µM | 14.6 µM | – |
| CCCCc1ncc(/C(C)=C/C(=O)O)n1Cc1ccccc1Cl | 3.6 µM | 0.66 µM | – |
| CCCCc1ncc(CCCCC(=O)O)n1Cc1ccccc1Cl | 17 µM | 11 µM | – |
| CCCCc1ncc(/C=C(\Cc2cc(OC)c(OC)c(OC)c2)C(=O)O)n1Cc1ccccc1Cl | 1.9 µM | 1.7 µM | – |
| CCCCc1ncc(/C=C(/C(=O)O)C(c2ccccc2)c2cccs2)n1Cc1ccccc1Cl (stereo not drawn) | – | 2.3 µM | IC50 [5]: 2.4 µM |
| CCCCc1ncc(-c2cccc(C(=O)O)c2)n1Cc1ccccc1Cl | 33.9 µM | 4.8 µM | – |
| CCCCc1ncc(CCCC(=O)O)n1Cc1ccccc1Cl | > 10 µM | 15 µM | – |
| CCCCc1ncc(/C=C(\Cc2ccc(OC)s2)C(=O)O)n1Cc1ccccc1Cl | – | 0.03 µM | IC50 [5]: 0.09 µM |
| CCCCc1ncc(/C=C(\Cc2cccnc2)C(=O)O)n1Cc1ccccc1Cl | 0.3 µM | 0.18 µM | ED50 [6]: 9.8 mg/kg |
| CCCCc1ncc(/C=C(/C(=O)O)C(Cc2ccccc2)c2cccs2)n1Cc1ccccc1Cl (stereo not drawn) | 5.2 µM | 0.61 µM | – |
| CCCCc1ncc(/C=C(\Cc2ccc(OC)cc2)C(=O)O)n1Cc1ccccc1Cl | 0.81 µM | 0.12 µM | ED50 [6]: 9 mg/kg |
| CCCCc1ncc(CCCCCC(=O)O)n1Cc1ccccc1Cl | 19 µM | 7 µM | – |
| CCCCc1ncc(/C=C(\Cc2cccc(OC)c2)C(=O)O)n1Cc1ccccc1Cl | 0.81 µM | 0.27 µM | ED50 [6]: 10 mg/kg |
| CCCCc1ncc(/C=C(\CCc2cccs2)C(=O)O)n1Cc1ccccc1Cl | 0.86 µM | – | Kb [7]: 0.14 µM |
| CCCCc1ncc(/C=C(\Cc2ccsc2)C(=O)O)n1Cc1ccccc1Cl | – | – | IC50 [5]: 0.33 µM; ED50 [6]: 6.4 mg/kg |
| CCCCc1ncc(/C=C(\Cc2cccc(Oc3ccccc3)c2)C(=O)O)n1Cc1ccccc1Cl | – | – | Kb [8]: 18.1 µM; IC50 [9]: 10 µM |
| CCCCc1ncc(/C=C(\Cc2ccc(Cl)c(Cl)c2)C(=O)O)n1Cc1ccccc1Cl | – | 13.7 µM | IC50 [5]: 25.6 µM |
| CCCCc1ncc(/C=C(/C(=O)O)C(C)c2ccccc2)n1Cc1ccccc1Cl (stereo not drawn) | 4.6 µM | 0.24 µM | – |
| CCCCc1ncc(/C=C(\Cc2ccc([N+](=O)[O-])cc2)C(=O)O)n1Cc1ccccc1Cl | – | 0.31 µM | IC50 [5]: 0.4 µM |
| CCCCc1ncc(/C=C(\Cc2ccco2)C(=O)O)n1Cc1ccccc1Cl | 1.2 µM | 0.05 µM | – |
| CCCCc1ncc(/C=C(\CCc2ccccc2)C(=O)O)n1Cc1ccccc1Cl | 2.9 µM | 0.42 µM | – |
| CCCCc1ncc(-c2ccccc2C(=O)O)n1Cc1ccccc1Cl | > 100 µM | 17.2 µM | – |

| SMILES | IC50 [1] | Kb [4] | other results |
| --- | --- | --- | --- |
| CCCCc1nc(Cl)c(CC(=O)O)n1Cc1ccccc1Cl | – | – | Kb [10]: 2.7 µM; ED50 [6]: 30 mg/kg |
| CCCCc1ncc(/C=C(\Cc2ccc(O)cc2)C(=O)O)n1Cc1ccccc1Cl | 0.12 µM | 0.47 µM | – |
| CCCCc1ncc(/C=C(\Cc2c[nH]cn2)C(=O)O)n1Cc1ccccc1Cl | 0.25 µM | 0.31 µM | ED50 [6]: 11 mg/kg |
| CCCCc1ncc(/C=C(\Cc2ccc(N(C)C)cc2)C(=O)O)n1Cc1ccccc1Cl | 14.6 µM | 0.59 µM | – |
| CCCCc1ncc(/C=C(\Cc2ccc3c(c2)OCO3)C(=O)O)n1Cc1ccccc1Cl | 0.47 µM | 0.13 µM | ED50 [6]: 9.4 mg/kg |
| CCCCc1ncc(/C=C/C(=O)O)n1Cc1ccccc1Cl | 124 µM | 14 µM | – |
| CCCCc1ncc(/C=C(\Cc2ccccc2C)C(=O)O)n1Cc1ccccc1Cl | – | 1.14 µM | IC50 [5]: 5 µM |
| CCCCc1ncc(/C=C\C(=O)O)n1Cc1ccccc1Cl | 8.9 µM | 0.81 µM | ED50 [6]: 15 mg/kg |
| CCCCc1ncc(/C=C(\Cc2cc(OC)cs2)C(=O)O)n1Cc1ccccc1Cl | – | 0.03 µM | IC50 [5]: 0.3 µM |
| CCCCc1ncc(/C=C(\Cc2ccoc2)C(=O)O)n1Cc1ccccc1Cl | 0.36 µM | 0.03 µM | – |
| CCCCc1ncc(/C=C(\C)C(=O)O)n1Cc1ccccc1Cl | 22.3 µM | 0.97 µM | – |
| CCCCc1ncc(/C=C(\Cc2cccs2)C(=O)O)n1Cc1ccccc1Cl | – | – | ED50 [6]: 3.6 mg/kg |
| CCCCc1ncc(/C=C(\Cc2ccccc2)C(=O)O)n1Cc1ccccc1Cl | – | – | IC50 [5]: 2.6 µM; Kb [11]: 0.064 µM; ED50 [6]: 14 mg/kg |
| CCCCc1ncc(/C=C(\Cc2ccc(O)c(O)c2)C(=O)O)n1Cc1ccccc1Cl | 0.058 µM | – | Kb [2]: 0.14 µM; ED50 [12]: 20 mg/kg |
| CCCCc1ncc(/C=C(\Cc2ccccn2)C(=O)O)n1Cc1ccccc1Cl | 0.82 µM | 2.9 µM | – |
| CCCCc1ncc(CCC(=O)O)n1Cc1ccccc1Cl | 16.5 µM | 2.8 µM | – |
| CCCCc1ncc(/C=C(/Cc2ccccc2)C(=O)O)n1Cc1ccccc1Cl | – | – | Kb [2]: 8.7 µM |
| CCCCc1ncc(/C=C(\Cc2ccc(C)s2)C(=O)O)n1Cc1ccccc1Cl | – | 0.13 µM | IC50 [5]: 0.7 µM; ED50 [6]: 7.6 mg/kg |
| CCCCc1ncc(/C=C(\Cc2ccncc2)C(=O)O)n1Cc1ccccc1Cl | 0.15 µM | 0.17 µM | ED50 [6]: 5.9 mg/kg |
| CCCCc1ncc(/C=C(\Cc2sccc2C)C(=O)O)n1Cc1ccccc1Cl | – | 0.28 µM | IC50 [5]: 0.73 µM |
| CCCCc1ncc(/C=C(/Cc2ccco2)C(=O)O)n1Cc1ccccc1Cl | > 100 µM | 14.4 µM | – |
| CCCCc1ncc(/C=C(\Cc2ccc(N)cc2)C(=O)O)n1Cc1ccccc1Cl | – | 0.32 µM | IC50 [5]: 3 µM |
| CCCCc1ncc(/C=C(/C(=O)O)c2ccccc2)n1Cc1ccccc1Cl | 20.1 µM | 0.6 µM | – |
| CCCCc1ncc(CC(=O)O)n1Cc1ccccc1Cl | – | – | ED50 [6]: 22.5 mg/kg |
